{"source": "ChEMBL document CHEMBL5712918", "about": "“Targeting methyltransferase PRMT5 retards the carcinogenesis and metastasis of HNSCC via epigenetically inhibiting Twist1 transcription” (Neoplasia, 2020)", "key": {"HSC-6 [1]": {"tested_on": "HSC-6", "assay": "Antiproliferative activity against human HSC-6 cells assessed as reduction in colony formation at 0.5 to 5 uM after 10 to 14 days […]", "assay_type": "functional, cell-based", "conditions": "dose 0.5-5 µM, time 10-14 day", "method_in_brief": "(§1)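 Colony formation: cells dispersed to single cells and seeded at 500 cells/well in 6-well plates. Grown 10–14 days until macroscopic clones appeared, then formaldehyde-fixed and crystal violet-stained. Clone formation rate from clones counted by eye.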"}, "[2]": {"target": "Protein arginine N-methyltransferase 5 (Homo sapiens) (UniProt O14744)", "sequence (O14744 whole entry)": "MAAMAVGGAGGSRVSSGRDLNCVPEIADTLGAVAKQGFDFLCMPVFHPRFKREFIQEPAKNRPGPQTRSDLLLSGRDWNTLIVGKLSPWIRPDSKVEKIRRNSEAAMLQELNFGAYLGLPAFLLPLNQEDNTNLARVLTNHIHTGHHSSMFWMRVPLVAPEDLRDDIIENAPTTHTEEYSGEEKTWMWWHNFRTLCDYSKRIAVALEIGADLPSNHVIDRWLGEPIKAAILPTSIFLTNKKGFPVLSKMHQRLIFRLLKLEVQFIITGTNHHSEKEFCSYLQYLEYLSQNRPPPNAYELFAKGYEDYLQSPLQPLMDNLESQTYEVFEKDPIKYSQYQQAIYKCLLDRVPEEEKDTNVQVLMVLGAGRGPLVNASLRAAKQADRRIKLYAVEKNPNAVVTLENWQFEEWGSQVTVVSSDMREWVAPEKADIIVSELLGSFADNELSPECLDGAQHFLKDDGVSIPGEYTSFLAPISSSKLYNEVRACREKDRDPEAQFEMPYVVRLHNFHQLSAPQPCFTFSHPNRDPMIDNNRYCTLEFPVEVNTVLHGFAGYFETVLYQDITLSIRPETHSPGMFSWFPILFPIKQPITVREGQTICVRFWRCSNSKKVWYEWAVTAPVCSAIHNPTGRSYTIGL", "assay": "Inhibition of PRMT5 in human SCC-25 cells assessed as reduction in H3R2me2 protein expression at 10 uM incubated for 4 days by western blot analysis", "assay_type": "cell-based", "conditions": "time 4.0 day"}, "HSC-6 [3]": {"tested_on": "HSC-6", "assay": "Antitumor activity against human HSC-6 cells xenografted in BALB/c nude mouse assessed as reduction in tumor volume at 15 to 30 mg/kg", "conditions": "dose 15-30 mg/kg"}, "[4]": {"assay": "Toxicity in BALB/c nude mouse xenografted with human tongue squamous carcinoma cells assessed as effect on kidney morphology at 30 mg/kg", "assay_type": "organism-based", "conditions": "in vivo"}, "Rattus norvegicus [5]": {"tested_on": "Rattus norvegicus", "assay": "Antitumor activity against 4-Nitroquinoline-1-Oxide induced cancer Sprague-Dawley rat carcinogenic model assessed as normal area of tongue tissue at 30 mg/kg, iv administered on week 12 and measured on week 22 (reference value: 6.7%)", "assay_type": "functional", "conditions": "time 10 weeks"}, "[6]": {"assay": "Toxicity in BALB/c nude mouse xenografted with human HSC6 cells assessed as effect on liver morphology at 15 to 30 mg/kg", "assay_type": "organism-based", "conditions": "in vivo, dose 15-30 mg/kg", "method_in_brief": "(§2)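 Subcutaneous xenograft in 4-week-old BALB/c nude mice given 6 × 10^7 HSC6 cells into the back. Groups were control, 15 mg/kg and 30 mg/kg. Body weight was monitored and major organs were examined for toxicity.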"}, "[7]": {"target": "Protein arginine N-methyltransferase 5 (Homo sapiens) (UniProt O14744)", "assay": "Inhibition of PRMT5 in human SCC-25 cells assessed as reduction in H3R2me2 enrichment in Twist1 promoter region at 10 uM incubated for 4 days by Chip-qPCR analysis", "assay_type": "cell-based", "conditions": "time 4.0 day", "method_in_brief": "(§3)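 ChIP-qPCR at the Twist1 promoter after 4 days at 10 μM in HSC6 or SCC25 cells. Antibody ratios: H3R2me2s 1:100, H4R3me2s 1:100, WDR5 1:50, Set1 1:50; ChIP assay kit protocol. Mean ± SD of three independent experiments, Student's t test.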"}, "[8]": {"target": "Protein arginine N-methyltransferase 5 (Homo sapiens) (UniProt O14744)", "assay": "Inhibition of PRMT5 in human SCC-25 cells assessed as increase in E-cadherin protein expression level at 10 uM incubated for 4 days by western blot analysis", "assay_type": "cell-based", "conditions": "time 4.0 day", "method_in_brief": "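HSC6 or SCC25 cells treated with 10 μM for 4 days. E-cadherin, N-cadherin and Twist1 proteins detected by immunoblot.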"}, "[9]": {"target": "Protein arginine N-methyltransferase 5 (Homo sapiens) (UniProt O14744)", "assay": "Inhibition of PRMT5 in human HSC-6 cells over expressing Twist1 assessed as decrease in E-cadherin protein level at 10 uM incubated for 4 days by immunoblot analysis", "assay_type": "cell-based", "conditions": "time 4.0 day", "method_in_brief": "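HSC6 cells stably overexpressing Flag-Twist1, with or without 10 μM for 4 days. Twist1, N-cadherin and E-cadherin proteins detected by immunoblot.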"}, "[10]": {"tested_on": "Squamous carcinoma cell line", "assay": "Antitumor activity against human squamous carcinoma cells in BALB/c nude PDX xenograft mouse assessed as reduction in Ki67-positive cells at 30 mg/kg by IHC analysis", "assay_type": "functional, organism-based", "method_in_brief": "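PDX: tongue squamous carcinoma tissue minced into 1∼2 mm3 pieces and passaged in BALB/c nude mice. P2 tissue implanted subcutaneously into 4-week-old mice, randomised at 50 mm3 tumour size to control or 30 mg/kg (n = 6 each). Volume change followed, and Ki-67 IHC quantified. Mean ± SD, Student's t test.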"}, "[11]": {"target": "Protein arginine N-methyltransferase 5 (Homo sapiens) (UniProt O14744)", "assay": "Inhibition of PRMT5 in human SCC-25 cells assessed as reduction in H4R3me2 protein expression at 10 uM incubated for 4 days by western blot analysis", "assay_type": "cell-based", "conditions": "time 4.0 day"}, "[12]": {"target": "Protein arginine N-methyltransferase 5 (Homo sapiens) (UniProt O14744)", "assay": "Inhibition of PRMT5 in human SCC-25 cells over expressing Twist1 assessed as decrease in E-cadherin protein level at 10 uM incubated for 4 days by immunoblot analysis", "assay_type": "cell-based", "conditions": "time 4.0 day", "method_in_brief": "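SCC25 cells stably overexpressing Flag-tagged Twist1 were treated with or without 10 μM inhibitor for 4 days, then immunoblotted for Twist1, N-cadherin and E-cadherin.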"}, "[13]": {"assay": "Toxicity in BALB/c nude mouse xenografted with human HSC6 cells of orthotopic tumor assessed as effect on body weight at 30 mg/kg", "assay_type": "organism-based", "conditions": "in vivo", "method_in_brief": "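Orthotopic model: 5 × 10^5 HSC6 cells injected submucosally into the tongue of 4-week-old BALB/c nude mice. Control vs 30 mg/kg (n = 12 each). Body weight was followed, and cervical lymph nodes were stained with pan-cytokeratin.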"}, "SCC-25 [14]": {"tested_on": "SCC-25", "assay": "Antiproliferative activity against human SCC-25 cells assessed as reduction in colony formation at 0.5 to 5 uM after 10 to 14 days […]", "assay_type": "functional, cell-based", "conditions": "dose 0.5-5 µM, time 10-14 day", "method_in_brief": "as §1"}, "[15]": {"target": "Protein arginine N-methyltransferase 5 (Homo sapiens) (UniProt O14744)", "assay": "Inhibition of PRMT5 in human HSC-6 cells assessed as reduction in WDR5 occupancy in Twist1 promoter region at 10 uM incubated for 4 days by Chip-qPCR analysis", "assay_type": "cell-based", "conditions": "time 4.0 day", "method_in_brief": "as §3"}, "HSC-6 [16]": {"tested_on": "HSC-6", "assay": "Antitumor activity against human HSC-6 cells xenografted in BALB/c nude mouse assessed as as reduction in lymphnode metastasis at 30 mg/kg by H and E analysis", "assay_type": "functional, organism-based"}, "HSC-6 [17]": {"tested_on": "HSC-6", "assay": "Antimigratory activity against human HSC-6 cells assessed as reduction in cell migration after 48 hrs incubated for 48 hrs by transwell assay", "assay_type": "functional, cell-based"}, "[18]": {"assay": "Toxicity in BALB/c nude mouse xenografted with human squamous carcinoma cells assessed as effect on body weight at 30 mg/kg", "assay_type": "organism-based", "conditions": "in vivo"}, "HSC-6 [19]": {"tested_on": "HSC-6", "assay": "Antitumor activity against human HSC-6 cells xenografted in BALB/c nude mouse model of orthotopic tumor assessed as reduction in tumor volume in tongue at 30 mg/kg by H and E staining based assay", "assay_type": "functional, organism-based", "method_in_brief": "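Orthotopic tongue xenograft: 5 × 10^5 HSC6 cells submucosally in 4-week-old BALB/c nude mice, control or 30 mg/kg (n = 12 each). Tumour volume quantified on HE-stained longitudinal tongue sections. Student's t test.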"}, "Rattus norvegicus [20]": {"tested_on": "Rattus norvegicus", "assay": "Antitumor activity against 4-Nitroquinoline-1-Oxide induced cancer Sprague-Dawley rat carcinogenic model assessed as reduction in number of Twist1 positive cells at 30 mg/kg, iv administered on week 12 and measured on week 22 by IHC assay", "assay_type": "functional, organism-based", "conditions": "time 10.0 weeks", "method_in_brief": "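4NQO-induced SD rat tongue lesions (0.002% 4NQO in drinking water for 12 weeks; tail-vein 30 mg/kg from week 12; killed at week 22). IHC with Twist1 antibody 1:250. Percentage of positive cells from 5 random fields per sample. Groups n = 11/6, mean ± SD, Student's t test.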"}, "[21]": {"assay": "Toxicity in BALB/c nude mouse xenografted with human HSC6 cells assessed as effect on body weight at 15 to 30 mg/kg", "assay_type": "organism-based", "conditions": "in vivo, dose 15-30 mg/kg", "method_in_brief": "as §2"}, "HSC-6 [22]": {"tested_on": "HSC-6", "assay": "Antitumor activity against human HSC-6 cells xenografted in BALB/c nude mouse model of orthotopic tumor assessed as as reduction in distant metastasis in kidney at 30 mg/kg by H and E analysis", "assay_type": "functional, organism-based"}, "SCC-25 [23]": {"tested_on": "SCC-25", "assay": "Antiproliferative activity against human SCC-25 cells assessed as reduction in cell vaibility at 1 to 10 uM by CCK-8 assay", "assay_type": "functional, cell-based", "conditions": "dose 1-10 µM", "method_in_brief": "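Proliferation of HSC6 and SCC25 cells read by CCK-8 conversion. Mean ± SD of three independent experiments, Student's t test.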"}}, "note": "Activity calls are given as the source filed them. The rule behind the calls is not given here."}
{"smiles": "O=C(NC[C@H](O)CN1CCc2ccccc2C1)c1cc(NC2COC2)ncn1", "values": [{"measurement": "Activity", "setting": "HSC-6 [1]", "result": "Active"}, {"measurement": "inhibition", "setting": "[2]", "result": "Active"}, {"measurement": "Activity", "setting": "HSC-6 [3]", "result": "Active"}, {"measurement": "Activity", "setting": "[4]", "result": "Non-Toxic"}, {"measurement": "Activity", "setting": "Rattus norvegicus [5]", "result": 38.5, "unit": "%"}, {"measurement": "Activity", "setting": "[6]", "result": "Non-Toxic"}, {"measurement": "inhibition", "setting": "[7]", "result": "Active"}, {"measurement": "inhibition", "setting": "[8]", "result": "Active"}, {"measurement": "inhibition", "setting": "[9]", "result": "inactive"}, {"measurement": "Activity", "setting": "[10]", "result": "Active"}, {"measurement": "inhibition", "setting": "[11]", "result": "Active"}, {"measurement": "inhibition", "setting": "[12]", "result": "inactive"}, {"measurement": "Activity", "setting": "[13]", "result": "Non-Toxic"}, {"measurement": "Activity", "setting": "SCC-25 [14]", "result": "Active"}, {"measurement": "inhibition", "setting": "[15]", "result": "Active"}, {"measurement": "Activity", "setting": "HSC-6 [16]", "result": "Active"}, {"measurement": "Activity", "setting": "HSC-6 [17]", "result": "Active"}, {"measurement": "Activity", "setting": "[18]", "result": "Non-Toxic"}, {"measurement": "Activity", "setting": "HSC-6 [19]", "result": "Active"}, {"measurement": "Activity", "setting": "Rattus norvegicus [20]", "result": "Active"}, {"measurement": "Activity", "setting": "[21]", "result": "Non-Toxic"}, {"measurement": "Activity", "setting": "HSC-6 [22]", "result": "Active"}, {"measurement": "Activity", "setting": "SCC-25 [23]", "result": "Active"}]}
